Experimental data published in ChEMBL document CHEMBL1156758, “Quantitative analyses of aggregation, autofluorescence, and reactivity artifacts in a screen for inhibitors of a thiol protease” (J Med Chem, 2010).

What was measured:
[1] = Inhibition of Beta-lactamase AmpC by quantitative high throughput screening
Cruzipain [2] = target: T1, Cruzipain (Trypanosoma cruzi, UniProt P25779); assay: Inhibition of Trypanosoma cruzi cruzain by quantitative high throughput screening
How it was run: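 1536-well qHTS in 100 mM acetate pH 5.5 with 5 mM DTT, 4 μL final volume. Two conditions: 0.01% Triton X-100 with 1.5 nM cruzain, or 0.00005% Triton with 3 nM cruzain. Seven compound concentrations from 57.5 μM to 3.7 nM, preincubated 15 min at room temperature. Then 2 μM Z-Phe-Arg-AMC added. Fluorescence (ex 340/em 450) read kinetically over 60 s. Initial-rate data fitted to a four-parameter Hill equation.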

Cruzipain [3] = target: T1, Cruzipain; assay: Inhibition of Trypanosoma cruzi cruzain by Flexstation microplate spectrofluorimetry
How it was run: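 Secondary 96-well assay: 0.4 nM cruzain in 0.1 M sodium acetate pH 5.5, 5 mM DTT, with or without 0.01% Triton X-100. Compound from 200x DMSO stock preincubated with enzyme 15 min. Reaction started with Z-Phe-Arg-AMC at 2.5 μM final (Km 2 μM) and followed for 5 min. Percent inhibition taken from initial rates versus a DMSO control. Each assay run at least twice.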

T1 sequence (P25779 whole entry): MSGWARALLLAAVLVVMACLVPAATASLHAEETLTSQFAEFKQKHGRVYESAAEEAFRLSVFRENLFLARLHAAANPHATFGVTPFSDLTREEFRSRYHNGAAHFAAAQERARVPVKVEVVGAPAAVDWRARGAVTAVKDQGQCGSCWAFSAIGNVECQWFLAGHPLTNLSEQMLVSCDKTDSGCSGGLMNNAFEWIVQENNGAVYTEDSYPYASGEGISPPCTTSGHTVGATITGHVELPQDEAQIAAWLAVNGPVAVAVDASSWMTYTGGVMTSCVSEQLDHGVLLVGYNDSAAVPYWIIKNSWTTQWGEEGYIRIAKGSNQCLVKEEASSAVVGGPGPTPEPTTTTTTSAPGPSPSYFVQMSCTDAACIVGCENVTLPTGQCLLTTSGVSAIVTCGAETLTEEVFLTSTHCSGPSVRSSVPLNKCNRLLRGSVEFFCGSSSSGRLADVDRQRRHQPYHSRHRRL

Compound	IC50 [1]	IC50 (Cruzipain [2])	IC50 (Cruzipain [3])
O=[N+]([O-])c1ccccc1S(=O)(=O)NC[C@H]1CC[C@H](CNCC2CCc3ccccc3C2)CC1 (some centres not stated)	13 µM	> 60 µM	> 120 µM
CCCCC/C=C\C/C=C\C/C=C\C/C=C\CCCC(=O)Nc1ccc(O)cc1	10 µM	> 60 µM	30 µM
Cc1cc(NC(=O)c2cc(CC(C)C)on2)no1	4 µM	> 60 µM	120 µM
COc1ccc(S(=O)(=O)Nc2nc3ccccc3nc2NCc2ccc3c(c2)OCO3)cc1			12 µM
O=C(Nc1nc(-c2ccc(S(=O)(=O)N3CCCCCC3)cc2)cs1)c1cccs1	8 µM	> 60 µM	12 µM
Oc1cc(-c2ccc(Cl)c(Cl)c2)[nH]n1	13 µM	> 60 µM	12 µM
O=C(CS[n+]1cc(-c2ccc(F)cc2)cs1)NC(=O)NCc1ccco1	3 µM	> 60 µM	60 µM
O=C(CSc1nnc(-c2ccccc2)o1)N1CCN(c2ccccc2)CC1	13 µM	> 60 µM	30 µM
CCn1ccnc1C(O)c1cccc(OC)c1OC (configuration not stated)	4 µM	> 60 µM	> 120 µM
O=C(Nc1ccc(/N=N/c2ccccc2)cc1)c1cccc(Cl)c1			12 µM
Cc1ccc(Cl)cc1NC(=O)CCC(=O)Nc1cc(Cl)ccc1C			12 µM
C=C(C)CSc1cc(N)c(C#N)c(-c2ccc(C)cc2)c1C#N	6 µM	> 60 µM	12 µM
Cc1ccc(NC(=O)CSC(N)=O)cc1Cl	13 µM	> 60 µM	> 120 µM
CCc1ccc(C(=O)CSC2=C(C#N)C(c3ccco3)C(C(C)=O)=C(C)N2)cc1 (configuration not stated)	13 µM	> 60 µM	30 µM
c1ccc(-c2cc3c(NCC4COc5ccccc5O4)ncnc3s2)cc1 (configuration not stated)			12 µM
CCN(Cc1ccccc1)c1nc2c(S(=O)(=O)c3ccccc3)nnn2c2ccc(Cl)cc12			12 µM
Cc1cccc(NS(=O)(=O)c2ccc(C)c(C(=O)OCC(=O)Nc3cc(C)on3)c2)c1	10 µM	> 60 µM	30 µM
O=C(Cn1c(=O)oc2ccccc21)Nc1oc(-c2ccccc2)c(-c2ccccc2)c1O	13 µM	> 60 µM	12 µM
O=C(Nc1nc(-c2cccs2)cs1)c1ccc(S(=O)(=O)N2CCCC2)cc1	13 µM	> 60 µM	12 µM
O=C(COC(=O)c1cccc(Oc2ccccc2)c1)Nc1nnc(-c2ccccc2)o1	16 µM	> 60 µM	12 µM
Cn1c(C(C#N)C(=O)c2sc3ccccc3c2Cl)nc2ccccc21 (configuration not stated)	13 µM	> 60 µM	12 µM

Compound	IC50 [1]	IC50 (Cruzipain [2])	IC50 (Cruzipain [3])
O=C(COC(=O)c1cc(-c2ccco2)nc2ccccc12)NCc1ccc2c(c1)OCO2	13 µM	> 60 µM	30 µM
COC(=O)c1ccc(-c2nc(-c3ccc(Br)o3)no2)cc1	4 µM	> 60 µM	30 µM
Cc1ccc(C(=O)Nc2nc(-c3cc(Cl)sc3Cl)cs2)cc1			12 µM
COc1ccc(C(=O)Nc2nncs2)c(OC)c1	4 µM	> 60 µM	> 120 µM
O=C(c1ccccc1)c1cn(CC(=O)N2CCCC2)c2ccccc12	4 µM	> 60 µM	120 µM
Cc1cc(=O)oc2cc(OCC#N)ccc12	4 µM	> 60 µM	> 120 µM
Cc1sc(NC(=S)NC(=O)C2CCCCC2)c(C(N)=O)c1C			12 µM
Cn1cnnc1SCC(=O)Nc1sc2c(c1C(N)=O)CCC2	10 µM	> 60 µM	120 µM
CCSc1nnc(NC(=O)c2ccc(Br)s2)s1	10 µM	> 60 µM	12 µM
NC(=O)SCC(=O)Nc1cccc(Cl)c1	8 µM	> 60 µM	> 120 µM
O=C(Nc1nc(-c2cccc(Br)c2)cs1)Oc1ccccc1			30 µM
Cc1ccc(-c2csc(NC(=O)c3ccno3)n2)cc1	8 µM	> 60 µM	> 120 µM
N#Cc1c(-c2ccccc2)cc(-c2ccco2)c(C#N)c1N	6 µM	> 60 µM	12 µM
O=C(CSCc1ccc(Cl)cc1)c1ccco1	10 µM	> 60 µM	120 µM
Cc1cc(NC(=O)Cc2cccs2)no1	13 µM	> 60 µM	30 µM
COc1ccc(/C=N/NC(=O)c2ccc(Br)cc2)cc1Cn1cc(Cl)cn1			12 µM
C=CCNC(=O)c1cc([N+](=O)[O-])cc2c(=O)[nH]c(Nc3ccc(Cl)c(Cl)c3)nc12	2 µM	> 60 µM	
O=c1c(O)c(-c2ccc(O)c(O)c2)oc2cc(O)ccc12 [FISETIN]	13 µM	> 60 µM	30 µM
CCCCCCNC(=O)Nc1ccc(S(=O)(=O)Nc2ccc(CCNC[C@H](O)COc3ccc(O)cc3)cc2)cc1 [L-755507]		> 60 µM	12 µM
O=C(c1ccc(OCCN2CCCCC2)cc1)c1c(-c2ccc(O)cc2)sc2cc(O)ccc12 [RALOXIFENE]	5 µM	> 60 µM	
